Results as given in ChEMBL document CHEMBL1134482, “Ether phospholipid-AZT conjugates possessing anti-HIV and antitumor cell activity. Synthesis, conformational analysis, and study of their thermal effects on membrane bilayers” (J Med Chem, 2001).

Key:
[1] = test system: CEM-TK(-); assay: Concentration required to protect CEM/TK cells against the cytopathicity of HIV-2 by 50%; assay type: functional, cell-based; conditions: Homo sapiens
Outline: (§1)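 CEM cells (wild-type, or TK-deficient for the HIV-2 CEM/TK- line) were infected with HIV-1 or HIV-2. EC50 was taken as the concentration protecting the cells from virus-induced cytopathicity by 50%. Values are averages of at least two separate experiments.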

[2] = test system: CCRF-CEM; assay: Concentration required to protect CEM/0 cells against the cytopathicity of HIV-1 by 50%.; assay type: functional, cell-based; conditions: Homo sapiens; outline: as §1
[3] = test system: MOLT-4; assay: Inhibitory effect of compound on the proliferation of human T-lymphocyte cells Molt4/C8; assay type: functional, cell-based
Outline: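 Human Molt4/C8 T-lymphoblast cells were incubated with the compound for 3 days at 37 °C. IC50 was the concentration cutting the total viable cell number by 50%.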

[4] = test system: L1210/TK-; assay: Inhibitory effect of compound on the proliferation of murine leukemia cells L1210/TK-; assay type: functional, cell-based; conditions: Mus musculus
Outline: (§2)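 Murine L1210/0, L1210/TK- leukemia cells or FM3A/0 mammary carcinoma cells were incubated with the compound for 2 days at 37 °C. IC50 was the concentration reducing the total number of viable cells by 50%.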

[5] = test system: CCRF-CEM; assay: Concentration required to reduce CEM/0 cell viability by 50%; assay type: functional; conditions: Homo sapiens
Outline: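 Uninfected CEM/0 T-lymphocytes were exposed to the compound. CC50 was the concentration reducing CEM cell viability by 50%. Values are averages of at least two separate experiments.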

[6] = test system: L1210; assay: Inhibitory effect of compound on the proliferation of murine leukemia cells L1210/0.; assay type: functional, cell-based; conditions: Mus musculus; outline: as §2
[7] = test system: FM3A; assay: Inhibitory effect of compound on the proliferation of murine mammary carcinoma cells FM3A/0; assay type: functional, cell-based; conditions: Mus musculus; outline: as §2
[8] = test system: CCRF-CEM; assay: Concentration required to protect CEM/0 cells against the cytopathicity of HIV-2 by 50%.; assay type: functional, cell-based; conditions: Homo sapiens; outline: as §1

EC50 [1] | EC50 [2] | IC50 [3] | IC50 [4] | IC50 [6] | EC50 [8] | Structure (SMILES) | CC50 [5] | IC50 [7]
> 50 µM | 0.58 µM | 144 µM | 165 µM | 12.5 µM | 1 µM | CCCCCCCCCCCCCCCCOP(=O)(O)OCC1OC(n2cc(C)c(=O)[nH]c2=O)CC1N=[N+]=[N-] (stereo not drawn) | 161 µM | 133 µM
> 10 µM | 0.065 µM | 21.4 µM | 33.6 µM | 0.98 µM | 0.08 µM | CCCCCCCCCCCCCCCCOCC(COP(=O)(O)OCC1OC(n2cc(C)c(=O)[nH]c2=O)CC1N=[N+]=[N-])OC (stereo not drawn) | 34.3 µM | 68.4 µM

Structure (SMILES) | EC50 [1] | EC50 [2] | IC50 [3] | IC50 [4] | IC50 [6] | EC50 [8] | CC50 [5] | IC50 [7]
Cc1cn([C@H]2C[C@H](N=[N+]=[N-])[C@@H](CO)O2)c(=O)[nH]c1=O [ZIDOVUDINE] | > 100 µM | 0.0064 µM | 62.8 µM | > 500 µM | 6.18 µM |  | > 500 µM | 203 µM
